According to ChEMBL document CHEMBL3596191, “Inhibition studies of bacterial, fungal and protozoan β-class carbonic anhydrases with Schiff bases incorporating sulfonamide moieties” (Bioorg Med Chem, 2015):

How the values were obtained:
[1] = Selectivity ratio of Ki for human alpha-carbonic anhydrase 1 to Ki for Brucella suis beta-carbonic anhydrase 1
[2] = Inhibition of Brucella suis beta-carbonic anhydrase 1 incubated for 15 mins prior to testing by stopped-flow CO2 hydration assay
Method in brief: (§1)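 Stopped-flow CO2 hydration; 0.2 mM phenol red read at 557 nm in 10 mM Hepes pH 7.4, 10 mM Tris-HCl, 0.1 M NaSO4; CO2 1.7–17 mM. Inhibitor (10 mM water stock, diluted down to 0.01 nM) preincubated with enzyme 15 min at room temperature. Initial rates from at least six traces of the first 5–10% of reaction, over 10–100 s, with uncatalysed rates subtracted.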

Brucella suis [3] = assay: Potency index, ratio of acetazolamide Ki to compound Ki for Brucella suis beta-carbonic anhydrase 2
[4] = Selectivity ratio of Ki for human alpha-carbonic anhydrase 2 to Ki for Brucella suis beta-carbonic anhydrase 2
[5] = Inhibition of Cryptococcus neoformans beta-carbonic anhydrase incubated for 15 mins prior to testing by stopped-flow CO2 hydration assay
Method in brief: (§2)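 CO2 was 1.7–17 mM. Initial rates were taken from at least six traces of the first 5–10% of reaction over 10–100 s, with uncatalysed rates subtracted. Inhibitor dilutions were in water down to 0.01 nM, preincubated with enzyme 15 min at room temperature.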

[6] = Selectivity ratio of Ki for human alpha-carbonic anhydrase 1 to Ki for Cryptococcus neoformans beta-carbonic anhydrase
Method in brief: (§3)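 Ki ratio, human CA isoform Ki divided by pathogen β-CA Ki, used as an index of selectivity for the pathogen enzyme over the human enzyme.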

[7] = Inhibition of Brucella suis beta-carbonic anhydrase 2 incubated for 15 mins prior to testing by stopped-flow CO2 hydration assay; method in brief: as §1
[8] = Selectivity ratio of Ki for human alpha-carbonic anhydrase 1 to Ki for Brucella suis beta-carbonic anhydrase 2
[9] = Selectivity ratio of Ki for human alpha-carbonic anhydrase 2 to Ki for Leishmania donovani chagasi beta-carbonic anhydrase; method in brief: as §3
[10] = Selectivity ratio of Ki for human alpha-carbonic anhydrase 2 to Ki for Cryptococcus neoformans beta-carbonic anhydrase; method in brief: as §3
[11] = Selectivity ratio of Ki for human alpha-carbonic anhydrase 1 to Ki for Leishmania donovani chagasi beta-carbonic anhydrase; method in brief: as §3
[12] = Inhibition of Leishmania donovani chagasi beta-carbonic anhydrase incubated for 15 mins prior to testing by stopped-flow CO2 hydration assay; method in brief: as §2
Brucella suis [13] = assay: Potency index, ratio of dichlorphenamide Ki to compound Ki for Brucella suis beta-carbonic anhydrase 2
[14] = Selectivity ratio of Ki for human alpha-carbonic anhydrase 2 to Ki for Brucella suis beta-carbonic anhydrase 1
Brucella suis [15] = assay: Potency index, ratio of benzolamide Ki to compound Ki for Brucella suis beta-carbonic anhydrase 2
Brucella suis [16] = assay: Potency index, ratio of acetazolamide Ki to compound Ki for Brucella suis beta-carbonic anhydrase 1
Brucella suis [17] = assay: Potency index, ratio of benzolamide Ki to compound Ki for Brucella suis beta-carbonic anhydrase 1
Brucella suis [18] = assay: Potency index, ratio of dichlorphenamide Ki to compound Ki for Brucella suis beta-carbonic anhydrase 1

Row | SMILES | Ratio Ki [1] | Ki [2] [nM] | Ratio Ki (Brucella suis [3]) | Ratio Ki [4] | Ki [5] [nM] | Ratio Ki [6] | Ki [7] [nM] | Ratio Ki [8] | Ratio Ki [9] | Ratio Ki [10] | Ratio Ki [11] | Ki [12] [nM] | Ratio Ki (Brucella suis [13]) | Ratio Ki [14] | Ratio Ki (Brucella suis [15]) | Ratio Ki (Brucella suis [16]) | Ratio Ki (Brucella suis [17]) | Ratio Ki (Brucella suis [18])
1 | COc1ccc(/C=N/CCc2ccc(S(N)(=O)=O)cc2)c(O)c1 | 40.2 | 110 | 10 | 31.8 | 17 | 258 | 21.9 | 201 | 3.7 | 40.9 | 23.2 | 190 | 10 | 6.4 | 10 |  |  | 
2 | N#Cc1ccc(/C=N/CCc2ccc(S(N)(=O)=O)cc2)cc1 | 25.7 | 85.2 | 100 | 215 | 20.6 | 106 | 3.31 | 662 | 0.5 | 34.6 | 1.6 | 1400 | 100 | 8.4 | 100 |  |  | 
3 | NS(=O)(=O)c1ccc(CC/N=C/c2c[nH]c3ccc(Br)cc23)cc1 | 70.2 | 24.9 | 100 | 243 | 0.95 | 1840 | 2.45 | 714 | 0.3 | 627 | 0.9 | 2030 | 100 | 23.9 | 100 | 2 | 2 | 2
4 | NS(=O)(=O)c1ccc(CC/N=C/c2ccc(Br)cc2O)cc1 | 5.6 | 761 | 10 | 20.8 | 22.3 | 190 | 32 | 132 | 0.3 | 29.9 | 2.1 | 1980 | 10 | 0.9 | 10 |  |  | 
5 | NS(=O)(=O)c1ccc(CC/N=C/c2c(F)c(F)cc(F)c2F)cc1 | 90.1 | 29.2 | 100 | 255 | 2.26 | 1160 | 2.56 | 1030 | 6.1 | 288 | 24.5 | 107 | 100 | 22.3 | 100 | 2 | 2 | 2
6 | NS(=O)(=O)c1ccc(/N=C/c2ccc(-c3ccccn3)cc2)cc1 | 4.6 | 940 |  | 2.7 | 21.7 | 202 | 255 | 17.1 | 0.5 | 31.4 | 3.5 | 1250 |  | 0.7 |  |  |  | 
7 | CSc1ccc(/C=N/CCc2ccc(S(N)(=O)=O)cc2)cc1 | 37 | 79.4 | 10 | 24.7 | 21.8 | 135 | 28.7 | 102 | 3.3 | 32.5 | 13.6 | 216 | 10 | 8.9 | 10 |  |  | 
8 | NS(=O)(=O)c1ccc(/N=C/c2ccc(-c3ccccc3)cc2)c(F)c1 | 2.9 | 523 | 2 | 3.1 | 9.5 | 159 | 161 | 9.4 | 3.2 | 52.4 | 9.7 | 155 |  | 1 |  |  |  | 
9 | NS(=O)(=O)c1ccc(/N=C/c2ccc(Br)cc2O)cc1 | 6.9 | 625 | 10 | 29.9 | 16.9 | 256 | 23.7 | 183 | < 0.3 | 41.9 | < 1.7 | > 2500 | 10 | 1.1 | 10 |  |  | 
10 | NS(=O)(=O)c1ccc(/N=C/c2csc3ccccc23)cc1 | 3 | 1030 |  | 3.2 | 16.7 | 183 | 207 | 14.8 | 0.5 | 39.8 | 2.1 | 1420 |  | 0.6 |  |  |  | 
11 | COc1cc([N+](=O)[O-])ccc1/C=N/CCc1ccc(S(N)(=O)=O)cc1 | 0.7 | 330 | 2 | 1 | 21.2 | 10.1 | 163 | 1.3 | 0.09 | 7.9 | 0.1 | 1940 |  | 0.5 |  |  |  | 
12 | NS(=O)(=O)c1ccc(/N=C/c2ccccc2)c(F)c1 | 43.2 | 11.5 | 100 | 307 | 0.56 | 891 | 2.31 | 216 | 0.3 | 1270 | < 0.2 | > 2500 | 100 | 61.5 | 100 | 2 | 2 | 2
13 | NS(=O)(=O)c1ccc(CC/N=C/c2cccc(Br)c2O)cc1 | 118 | 45.1 | 10 | > 412 | 15.7 | 340 | 24.3 | 220 | > 7.9 | > 637 | 4.2 | 1270 | 10 | > 222 | 10 |  |  | 
14 | NS(=O)(=O)c1ccc(CC/N=C/c2ccc(-c3ccccc3)cc2)cc1 | 117 | 59.7 | 10 | 46.5 | 1.44 | 4860 | 15.1 | 465 | 1.3 | 487 | 12.9 | 542 | 10 | 11.7 | 10 |  |  | 
15 | NS(=O)(=O)c1ccc(/N=C/c2ccco2)c(F)c1 | 0.8 | 308 | 2 | 0.4 | 11.6 | 21.3 | 162 | 1.5 | 0.4 | 5.5 | 1.5 | 168 |  | 0.2 |  |  |  | 
16 | NS(=O)(=O)c1ccc(CC/N=C/c2ccc(-c3ccccn3)cc2)cc1 | 2.5 | 529 | 10 | 16.3 | 19.2 | 69.9 | 24.8 | 54.2 | 0.3 | 20.9 | 1.1 | 1240 | 10 | 0.8 | 10 |  |  | 
17 | NS(=O)(=O)c1ccc(CC/N=C/c2ccc(S(=O)(=O)O)o2)cc1 | 4.2 | 682 | 10 | 18.1 | 12.1 | 236 | 25.7 | 111 | 0.3 | 38.5 | 2 | 1430 | 10 | 0.7 | 10 |  |  | 
